Source: PubChem BioAssay (several laboratories)
HEK293 NFkB inh: inhibitors of the PMA/ionomycin-induced NF-kB reporter in HEK293 cells; HEK-293 NF-kB luciferase reporter, luminescence; inhibition, % at 3 µM; hit rate 0.21% among 62,000; AID 465;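 active = inhibition above the mean of all tested compounds plus 3 SD, cut at about 40% in these data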;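 note: 0% = stimulated DMSO wells and 100% = 10 µM reference inhibitor 5653914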
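Material: HEK-293 cells with stable firefly luciferase reporter driven by four HIV NF-kB elements / Also added: PMA plus ionomycin mix as NF-kB-activating stimulus / Compound dosing: 3 µM once, 0.30% DMSO / Times: 1 h pretreatment, 16 h stimulation, 37 °C / Signal: luminescence / Evaluation: per-plate % inhibition versus controls / Benchmarks: DMSO and 10 µM reference inhibitor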
M1 antagonist: antagonists of rat M1 muscarinic receptor; P08482; CHO-M1 cells, Fluo-4 calcium, ACh EC80 antagonist mode; active compounds read low; B-score at 10 µM; hit rate 3.4% among 64,000; AID 628;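 active = calcium fluorescence response, raw or row-and-column corrected B-score, differing from the plate sample mean either way at a set confidence level, mostly lower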
Htt clearance: mutant huntingtin protein clearance; HeLa Exon1htt(103Q)mCFP, aggregate imaging; zero = plate's median compound well; inhibition, % at 1.5 µM; hit rate 0.42% among 47,000;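 active = inhibition of aggregate fluorescence above about 70%, also judged a hit by eye on the cell image, limit read from the data, passing the limit was not always enough; inconclusive = no rule stated for this call; inactive = not judged a hit on image review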;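 note: cells exposed to compound for three days before fixation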
M1 agonist: M1 muscarinic receptor agonism. B-score at 10 µM. hit rate 3% among 64,000. CHO-M1 cells, Fluo-4 calcium fluorescence, agonist mode; active compounds read high. AID 626;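 active = fluorescence rise, raw or as B-score row- and column-corrected plate score, outside the 99.7% band of its plate's samples, either direction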
D1 mod: allosterically modulates the human D1 dopamine receptor; P21728; HEK293 D1, CRE-luciferase, dopamine EC30 potentiation; actives deviate in either direction; hit rate 5.9% among 58,000; B-score at 10 µM;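 active = luminescence count or its row- and column-corrected plate score outside the 99.7% band of the plate's sample wells, on either side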
Jurkat tox 60K: cytotoxic compounds reducing Jurkat cell viability. hit rate 1.2% among 56,000. Jurkat E6.1 viability, ATP luminescence, 48 h. inhibition, % at 4 µM;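 active = inhibition above the mean inhibition of all tested compounds plus 3 SD, cut at about 28% in these data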
M1 agonist conf: rat M1 muscarinic agonism, confirmation. shares compounds with M1 agonist. CHO-M1 cells, Fluo-4 calcium fluorescence, agonist mode; actives lie on both sides. fluorescence change (max-min) at 10 µM. hit rate 19% among 1,700;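 active = fluorescence change differs from the solvent-only DMSO control mean at a set confidence level in both duplicate runs; inconclusive = differs from solvent-only control mean in just one of two runs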;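 note: an EC20 dose of acetylcholine follows compound addition during the same imaging run; raw fluorescence intensity difference in instrument units with no normalization to controls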
M4 ag counter: counter-screen for M1 agonists: activity at rat M4 receptor; hit rate 9% among 1,700; fluorescence change (max-min) at 10 µM; CHO M4/Gqi5 cells, Fluo-4 calcium fluorescence, agonist mode; actives lie on both sides; shares compounds with M1 agonist;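 active = fluorescence change differing from the plate's solvent-only control wells at 99.7% confidence in both duplicates, whether higher or lower; inconclusive = differs from solvent controls in only one of two duplicates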
Target sequence (P08485 whole entry, looked up): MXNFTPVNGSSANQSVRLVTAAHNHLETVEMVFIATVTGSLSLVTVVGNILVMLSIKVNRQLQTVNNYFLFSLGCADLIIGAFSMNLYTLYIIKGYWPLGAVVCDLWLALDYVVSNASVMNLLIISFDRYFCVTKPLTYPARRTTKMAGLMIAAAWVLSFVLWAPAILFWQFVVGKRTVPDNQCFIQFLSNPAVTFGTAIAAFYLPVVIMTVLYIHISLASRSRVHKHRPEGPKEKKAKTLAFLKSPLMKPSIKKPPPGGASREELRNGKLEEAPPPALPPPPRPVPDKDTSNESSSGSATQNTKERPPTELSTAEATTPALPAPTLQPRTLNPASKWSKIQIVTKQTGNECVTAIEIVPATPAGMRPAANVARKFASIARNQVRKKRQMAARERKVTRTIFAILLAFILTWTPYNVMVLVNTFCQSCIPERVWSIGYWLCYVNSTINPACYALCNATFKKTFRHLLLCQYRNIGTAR
The depositor's hits bear a star; ? = inconclusive; . = not tested or not shown. Hits are enriched below; roughly 9.5% of the tested compounds scored in any of these assays.

SMILES	HEK293 NFkB inh	M1 antagonist	Htt clearance	M1 agonist	D1 mod	Jurkat tox 60K	M1 agonist conf	M4 ag counter
Cc1ccc(Nc2nc(Oc3ccc(OCc4ccccc4)nn3)nc(N3CCOCC3)n2)cc1	31	1	-1	0.028	1.2	-2	.	.
CCOC(=O)c1c(C)oc2c1c(C(c1ccncc1)N1CCOCC1)c(O)c1ccccc12 (centres undefined)	16	0.011	.	3*	0.099	-5	?	-50
Cc1cc(C)cc(OCC(=O)Nc2cccc(-c3nnc(-c4ccco4)o3)c2)c1	-7	-0.73	-60	4.5*	-3.4*	-3	-30*	-55
O=C(CS(=O)(=O)c1c[nH]c2ccccc12)Nc1ccc2c(c1)OCCO2	-2	0.052	-46	3.2*	0.78	.	-11	-41
CCOc1ccc2nc(N3CCCC(C(=O)NCCCN4CCOCC4)C3)sc2c1 (centres undefined)	-14	1	.	2.1*	.	-2	6.7	-38
CCc1c(C)nc(Nc2nc(C)c3cc(OC)ccc3n2)[nH]c1=O	12	-0.38	44	4.1*	-1.6	-1	-22	-20
Cc1ccc(C2C(C#N)=C(N)Oc3c2sc2ccccc32)o1 (centres undefined)	2	-0.052	.	109*	4.7	-5	165*	53
O=C(O)C1CCC(=O)N1C1c2ccccc2Oc2ccccc21 (centres undefined)	12	-0.8	-289	0.29	.	-1	.	.
O=C(OCc1nc2ccccc2s1)C1CCN(C2=NS(=O)(=O)c3ccccc32)CC1	-2	-0.11	-79	4.6*	-0.51	-2	?	-75
COc1ccc(Cl)c(NC(=O)NCCN2CCN(c3ccccc3)CC2)c1	-1	-0.43	50	2.3*	-3.8	-4	-28*	-59
CCc1c(C)nc(N)n2c(SCC(=O)Nc3ccccc3)nnc12	.	.	25	.	.	.	.	.
Cn1c2ccc(F)cc2c2ncn(CCN3CCOCC3)c(=O)c21	14	-0.24	40	0.99	1.2	2	.	.
COc1nc(Nc2ccc(C(C)C)cc2)nc(OC)n1	.	.	-14	.	.	.	.	.
CN(C)c1ncnc2c1NC1=C(S2)C(=NCCCC(=O)O)CC(C)(C)C1	.	.	-30	.	.	.	.	.
CCOC(=O)c1cc2c(=O)n3cccc(C)c3nc2n(CCCOC)c1=NC(=O)c1cccnc1	20	-1.3	2	2.4*	.	.	-23	-27
CCc1c(C)nc2ncnn2c1N1CCCC(C(=O)NCc2ccco2)C1 (centres undefined)	0	-4.5*	.	2.8*	0.99	.	?	-42
Cc1cc(C)nc(NS(=O)(=O)c2ccc(NC(=S)NC(=O)CC(C)C)cc2)n1	.	.	-25	.	.	.	.	.
COCCNC(=O)c1ccccc1NC(=O)C1COc2ccccc2O1 (centres undefined)	3	-0.29	.	5.7*	2.1	.	-29*	-120*
O=S(=O)(Nc1ccc2nc(C(F)(F)F)[nH]c2c1)c1ccccc1	8	-0.22	-20	2.4*	-1.3	6	-20	-32
COc1cc(-c2nnc(SCC#CCO)o2)cc(OC)c1OC	21	0.73	-102	5.8*	1.6	7	-6	-13
COCCNC(=O)CCSc1nc(-c2ccc(OC)cc2)cc(C(F)(F)F)n1	.	.	14	.	.	.	.	.
O=C(CSc1nnc(Cn2nnc3ccccc32)o1)N(Cc1ccc(F)cc1)c1ccccc1	19	-2.2	38	6.2*	.	98*	-34*	-18
CC(C)(C)NC1=CC(=O)OC12CCCCC2	14	0.71	.	-0.28	-0.025	-10	.	.
Nc1ccc(Cl)cc1/C(=N/O)c1ccccc1	.	0.057	.	-0.14	.	.	.	.
CCOc1ccc(S(=O)(=O)n2ccc(C)n2)c2ccccc12	-24	0.32	.	13*	0.17	-3	-12	-20
